# Assay outcomes deposited in PubChem BioAssay by several laboratories.
# This is a sample that favours compounds with a hit; in the whole collection about 2.3% have one here.
# N-glyco inh: N-linked glycosylation inhibition; D54 ERlucT glycosylation luciferase reporter, 24 h; percent of 100 nM tunicamycin response; reporter increase, % at 12.5 µM; actives 0.23% (n = 360,000);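 active = mean luciferase reporter signal, scaled so untreated is 0 and the glycosylation-blocking control 100, at or above a set limit in every replicate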;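 also: luciferase carries N-glycosylation sites so blocking glycosylation raises the light; 0% = median of neutral control wells and 100% = median of 100 nM tunicamycin wells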
# HIV Env fusion: blocks HIV Env-driven cell-cell fusion; HeLa-JRFL Env/CEM21 cell fusion, luciferase; AID 651610; inhibition, % at 12.3 µM; actives 1.1% (n = 360,000);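 active = mean replicate inhibition score of at least 50 and every replicate individually at or above 50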;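 also: 0% = plate neutral controls and 100% = maraviroc near 300 nM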
# PAX8 inh HTS: PAX8 transcriptional activity inhibition. RMG-I TPO-luciferase reporter, SteadyGlo, 24 h. actives 1.2% (n = 360,000). inhibition, % at 12.6 µM;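 active = mean replicate inhibition at least 60% with every replicate also reaching 60%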;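 also: luciferase light reporting Pax8 driven TPO promoter activity; plate controls were median of neutral control wells for no effect and mitoxantrone controls for full effect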
# PfHsp90 set2: growth inhibition of yeast expressing Plasmodium Hsp90; actives 0.32% (n = 310,000); S. cerevisiae expressing PfHsp90, BacTiter-Glo ATP, 48 h; yeast lacking PDR1 and PDR3 efflux regulators; inhibition, % at 9.4 µM;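 active = every replicate shows inhibition above about 80%, whatever the replicate mean, limit read from the data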;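 also: 0% = DMSO neutral controls and 100% = 20 µM radicicol positive controls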
# Arrestin-AP2 inh: blocks beta-arrestin peptide binding to AP2 adaptin | FITC-arrestin peptide / GST-AP2 beads, flow cytometry; AP2 beta2 appendage carries R879A mutation | inhibition, % at 10 µM | actives 0.31% (n = 340,000);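 active = inhibition above a set limit, near 3 SD of compounds lacking own fluorescence, cut at about 54% in these data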;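 also: plate controls were DMSO wells for no effect and 5 µM unlabelled arrestin peptide for full effect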
#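 Material – GST-tagged AP2 beta2-adaptin appendage (R879A) on 4 µm glutathione beads · Probe or stimulus – fluorescein-tagged arrestin peptide at 50 nM final · Timing – 12 min plus 1 h, RT · Detection – bead flow cytometry, FITC channel · Read-out basis – inhibition as reduced fluorescein signal on beads, percent · Medium – PBS plus Tween 20 (0.05%) and BSA (0.1%)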
# Rtt109 HAT inh: inhibitors of Candida albicans Rtt109/Vps75 histone acetyltransferase | Q5AAJ8 | AID 540336 | inhibition, % at 34.9 µM | purified Rtt109/Vps75, ThioGlo CoA-SH fluorescence, 4 h | actives 0.16% (n = 330,000);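 active = inhibition of at least 50% in every replicate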
# Target sequence (Q5AAJ8 whole entry, looked up): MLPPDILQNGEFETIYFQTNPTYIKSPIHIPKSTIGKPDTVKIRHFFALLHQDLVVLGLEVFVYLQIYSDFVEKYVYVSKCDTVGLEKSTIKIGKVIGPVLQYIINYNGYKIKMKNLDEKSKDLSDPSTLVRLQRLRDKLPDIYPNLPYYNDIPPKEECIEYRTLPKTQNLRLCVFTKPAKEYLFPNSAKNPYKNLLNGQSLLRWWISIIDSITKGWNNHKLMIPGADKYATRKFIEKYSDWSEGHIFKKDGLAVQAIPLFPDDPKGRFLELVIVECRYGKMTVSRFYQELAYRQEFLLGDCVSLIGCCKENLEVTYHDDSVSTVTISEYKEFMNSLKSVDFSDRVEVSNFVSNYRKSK
# * hit, by the source's call; i = inactive; ? = inconclusive; / = no result given; [ ] = remark or other dose.
SMILES,N-glyco inh,HIV Env fusion,PAX8 inh HTS,PfHsp90 set2,Arrestin-AP2 inh,Rtt109 HAT inh
COc1cc(-c2noc(C)c2C#Cc2ccccn2)cc(OC)c1OC,17.4,-94.3,29.1,-2.3,-2.4,-0.5
C=CCC[C@H](Cc1ccc(F)cc1)C(=O)OC[C@@H](Cc1c[nH]c2ccccc12)NC(=O)[C@@H](CC=C)CC(=O)N(CCO)Cc1ccccc1,-2.8,-126.3,83.6*,13.4,8.0,-3.8
O=C(C[C@@H]1C[C@H]2c3cc(NC(=O)C4CCOCC4)ccc3O[C@H]2[C@@H](CO)O1)NCc1ccc(Oc2ccccc2)cc1,/,-19.4[16.7 µM],-6.4,/,/,/
COc1ccc([C@H]2CC(=O)C=C(c3cccc(Br)c3)C2)cc1OC,3.5,9.6,17.2,/,-3.2,8.9
Cc1ccc(Nc2nc(N)nc(CN3CCN(Cc4ccc5c(c4)OCO5)CC3)n2)cc1C,0.1,-3.4,6.9,10.0,-0.8,-1.5
O=C(OCC(=O)C12CC3CC(CC(C3)C1)C2)c1ccc(O)cc1,-1.6,/,-73.9,99.4*,31.3,0.6
CCOC(=O)C1CCCN(C(=O)c2ccc3c(c2)C(C)(C)CCC3(C)C)CC1 (stereo not drawn),1.4,59.9*,13.7,/,/,/
Nc1nc2c(nnn2C2CC(O)C(CO)O2)c(=O)[nH]1 (stereo not drawn),0.1,14.7,83.1*,/,/,/
COc1ccc2c(c1)c1ncn(CCN3CCCC3)c(=O)c1n2C,2.0,25.7,/,-21.3,3.8,-16.8
Cc1ccc(S(=O)(=O)N(C)C[C@H]2Oc3ccc(NS(=O)(=O)c4cn(C)cn4)cc3C(=O)N([C@H](C)CO)C[C@@H]2C)cc1,/,-3.5[16.7 µM],3.5,/,/,/
Cc1ccc(S(=O)(=O)N(C)C[C@@H]2Oc3ccc(NC(=O)Nc4cccc5ccccc45)cc3CC(=O)N([C@@H](C)CO)C[C@@H]2C)cc1,/,56.4*[16.7 µM],/,/,/,/
CNC(=S)Nc1cc2oc3ccccc3c2cc1OC,2.9,-3.5,7.2,1.8,-1.1,11.6
Cn1c(=O)c2c(nc(NC3CCCCC3)n2CC(=O)C23CC4CC(CC(C4)C2)C3)n(C)c1=O,-4.4,-33.4,/,6.0,1.5,56.5*
COC(=O)C(C)N(C(=O)c1cccc2ccccc12)c1c(C)cccc1C (stereo not drawn),-3.0,77.9*,/,-6.2,7.3,-11.9
COc1cc2c(cc1OC)C(c1cccs1)N(C(=O)c1cccc(S(=O)(=O)N(C)C)c1)CC2 (stereo not drawn),32.0*,11.5,-0.1,16.7,22.9,11.2
CC1(C)CC2CC(C)(CN2C(=O)CN2C(=O)c3ccccc3C2=O)C1 (stereo not drawn),0.0,?,/,/,3.2,2.1
CC(=O)N(C)C[C@@H]1Oc2ncc(-c3ccccc3C)cc2C(=O)N([C@@H](C)CO)C[C@@H]1C,/,15.8[16.7 µM],/,/,/,/
O=C(Nc1ccc([N+](=O)[O-])cc1)Nc1cnccn1,-2.9,17.3,5.9,-11.1,-8.0,-4.1
CO[C@H]1CN(C)C(=O)c2ccc(NC(=O)c3ccno3)cc2OC[C@H](C)NC[C@@H]1C,/,-3.4[16.7 µM],3.4,/,/,/
COc1ccccc1NC(=O)Nc1nc(C(N)Cc2ccccc2)cs1 (stereo not drawn),-2.6,-24.7,11.9,/,/,/
Cc1cc(C)n(-c2nc3ccccc3nc2N2CCN(S(=O)(=O)c3ccc(F)c(C)c3)CC2)n1,-5.8,/,/,8.4,30.1,30.2
CN(/N=C/c1ccc(O)cc1O)c1nc(-c2ccccc2)cc(-c2ccccc2)n1,-1.3,/,157.5*,-14.0,5.5,-1.6
S=C(NN=C(c1ccccc1)c1ccccn1)N(Cc1ccccn1)Cc1ccccn1,-15.0,76.2*,/,?,-3.2,-3.4
COCC(=O)Nc1ccc2c(c1)OC[C@H](C)N(CC1CC1)C[C@H](C)[C@H](OC)CN(C)C2=O,/,4.6[16.7 µM],-5.6,/,/,/
N/C(Cc1ccc(Cl)cc1)=N\OC(=O)c1cccc2ccccc12,5.3,/,/,128.3*,-8.6,-1.0
SMILES,N-glyco inh,HIV Env fusion,PAX8 inh HTS,PfHsp90 set2,Arrestin-AP2 inh,Rtt109 HAT inh
C[C@H]1CCCCO[C@H](CN(C)S(=O)(=O)c2ccccc2)[C@@H](C)CN([C@@H](C)CO)C(=O)c2cc(NS(=O)(=O)c3ccc(Cl)cc3)ccc2O1,/,25.8[16.7 µM],100.2*,/,/,/
COC(=O)c1c2oc(c1C(=O)OC)C(=O)N[C@@H](Cc1ccccc1)Cn1cc(nn1)CNC(=O)[C@@H](Cc1ccccc1)NC(=O)N[C@@H](CO)CC2,/,13.7[16.7 µM],-0.7,/,/,/
CN1CCN(C(=O)C[C@@H]2CC[C@H]3[C@@H](COC[C@@H](O)CN3C(=O)Nc3ccc4c(c3)OCO4)O2)CC1,/,-12.0[16.7 µM],-102.4,/,/,/
Oc1c(Br)cc(Br)cc1C=NCc1ccc(F)cc1,-1.5,14.5,13.2,99.0*,-3.5,/
CCCC[C@H](CN(N=O)[C@@H](Cc1ccccc1)CN(C)N=O)N(CCc1ccccc1)N=O,-6.7,88.4*,10.6,-3.3,-2.2,5.9
C[C@@H]1CCCCO[C@@H](CN(C)C(=O)Nc2ccc3c(c2)OCO3)[C@H](C)CN([C@H](C)CO)C(=O)c2cc(NS(C)(=O)=O)ccc2O1,/,-19.5[16.7 µM],/,/,/,/
Cc1nc2ncnn2c(N2CCCC(C(=O)Nc3ccc4c(c3)CCC4)C2)c1C (stereo not drawn),1.2,78.1*,/,-6.2,4.0,5.1
COc1ccccc1NC(=O)N[C@@H]1C=C[C@H](CC(=O)N[C@H](C)c2ccccc2)O[C@H]1CO,/,95.5*[16.7 µM],-13.7,/,/,/
CS(=O)(=O)Nc1ccc2c(c1)[C@H]1C[C@@H](CC(=O)NCC3CC3)O[C@H](CO)[C@H]1O2,/,-5.6[16.7 µM],1.4,/,/,/
CCC(C)(C)n1nnnc1C(c1ccc2ncccc2c1)N1CCCCCC1 (stereo not drawn),0.7,29.4*,-0.2,-18.2,-0.8,-3.5
Cc1ccc(S(=O)(=O)N(C)C[C@@H]2Oc3ccc(NC(=O)Nc4c(C)noc4C)cc3CC(=O)N([C@@H](C)CO)C[C@H]2C)cc1,/,6.5[16.7 µM],-30.9,/,/,/
CO[C@H]1CN(C)C(=O)c2ccc(NC(C)=O)cc2OC[C@@H](C)N(C(=O)C2CCC2)C[C@H]1C,/,5.6[16.7 µM],-7.0,/,/,/
c1ccc(Cn2nnnc2C(c2ccccn2)N2CCOCC2)cc1 (stereo not drawn),2.0,/,/,-3.6,3.7,62.6*
S=C(c1ccc(-c2ccccc2)cc1)N1CCOCC1,0.2,63.4*,-10.0,-1.4,0.6,-0.3
Cc1ccc(C(=O)OCn2ncc(Cl)c(Cl)c2=O)cc1,-24.5,i,/,95.8*,8.5,17.3
O=C(O)CC(NC(=O)C1c2ccccc2Oc2ccccc21)c1ccc(OC2CCCC2)cc1 (stereo not drawn),0.4,18.4,121.2*,10.4,11.4,7.3
COc1ccccc1NC(=O)Nc1nc(C(N)Cc2ccc(Cl)cc2)cs1 (stereo not drawn),-5.5,64.1*,-14.3,/,/,/
